Here are results for 7 molecules from ChEMBL document CHEMBL1157416, “Novel open-chain cytochalsins from the marine-derived fungus Spicaria elegans” (J Nat Prod, 2008).

Molecules are shown by their SMILES.

Common to all, as to format: functional, cell-based
Assay [1] concerns P388. As to the kind of experiment: Cytotoxicity against mouse P388 cells after 72 hrs by MTT assay. Particulars: P388, 72 h. In outline: (§1)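 Cells grown in RPMI-1640 with 10% FBS, 5% CO2/95% air, 37 °C; plated at 5 × 10^4 cells/mL, preincubated 24 h, then compounds added in DMSO at several concentrations for 72 h. MTT (5 mg/mL) added for 4 h, medium replaced by DMSO to dissolve formazan, absorbance read at 570 nm; IC50 values reported.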
(Tetrazolium dyes change colour on reduction, which living cells bring about.)

For assay [2], the system named is A549. As to the kind of experiment: Cytotoxicity against human A549 cells after 72 hrs by MTT assay. Particulars: A549, 72 h. In outline:
as §1

Assay [3] concerns HL-60. The assay is described as follows: Cytotoxicity against human HL60 cells after 72 hrs by MTT assay. To be noted: HL-60, 72 h. The method in brief:
as §1

The subject of assay [4] is Bel-7402. As to the kind of experiment: Cytotoxicity against human BEL-7402 cells after 72 hrs by MTT assay. Particulars: Bel-7402, 72 h. The method in brief: as §1

In the case of `C/C1=C/CC(=O)O[C@@]23C(=O)N[C@@H](Cc4ccc(O)cc4)[C@@H]2[C@H](C)[C@@]2(C)O[C@H]2[C@@H]3/C=C/C[C@H](C)C1=O`, the IC50 in assay [1] was 79 µM; in assay [2], 96 µM; in assay [3] it was 66 µM; in assay [4], 94 µM.

Consider `C=C1[C@@H](C)[C@H]2[C@H](Cc3ccccc3)NC(=O)[C@@]2(O)[C@@H](/C=C/C[C@H](C)[C@@H](O)[C@@H](C)O)[C@@H]1O` [CYTOCHALASIN Z10], for which the IC50 in assay [1] is over 100 µM; in assay [2], 9.6 µM; in assay [3] it was 69 µM; in assay [4], over 100 µM.

Turning to `C=C1[C@@H](C)[C@H]2[C@H](Cc3ccccc3)NC(=O)[C@@]2(O)[C@@H](/C=C/C[C@H](C)C(=O)[C@H](C)O)[C@@H]1O` [CYTOCHALASIN Z11], the IC50 in assay [1] was 69 µM; in assay [2], 4.3 µM; in assay [3], 45 µM; in assay [4], over 100 µM.

On to `CC1=C(C)[C@H]2[C@H](Cc3ccccc3)NC(=O)[C@@]2(O)[C@@H](/C=C/C[C@H](C)[C@@H](O)[C@@H](C)O)[C@@H]1O` [CYTOCHALASIN Z12], for which the IC50 was over 100 µM in assay [1], 92 µM in assay [2], 89 µM in assay [3] and over 100 µM in assay [4].

In the case of `CC1=C(C)[C@H]2[C@H](Cc3ccccc3)NC(=O)[C@@]2(O)[C@@H](/C=C/C[C@H](C)C(=O)[C@H](C)O)[C@@H]1O` [CYTOCHALASIN Z13], the IC50 in assay [1] was 67 µM; in assay [2], 76 µM; in assay [3] it was 80 µM; in assay [4], 88 µM.

In the case of `CC(=O)[C@@H](O)[C@@H](C)C/C=C/[C@H]1[C@H](O)C(C)=C(C)[C@H]2[C@H](Cc3ccccc3)NC(=O)[C@@]12O` [CYTOCHALASIN Z14], the IC50 in assay [1], in assay [2], in assay [3] and in assay [4] was over 100 µM each time.

Take `CC(=O)[C@H](O)[C@@H](C)C/C=C/[C@H]1[C@H](O)C(C)=C(C)[C@H]2[C@H](Cc3ccccc3)NC(=O)[C@@]12O` [CYTOCHALASIN Z15]: the IC50 in assay [1], in assay [2], in assay [3] and in assay [4] was over 100 µM in each case.

Broadly, the IC50 is the concentration at which inhibition is half-maximal.
